Results as given in ChEMBL document CHEMBL1127462, “Novel dual inhibitors of 5-lipoxygenase and thromboxane A2 synthetase: synthesis and structure-activity relationships of 3-pyridylmethyl-substituted 2-amino-6-hydroxybenzothiazole derivatives” (J Med Chem, 1994).
pIC50: −log10 of the molar value.

Legend:
[1] = target: T1, Polyunsaturated fatty acid 5-lipoxygenase (Rattus norvegicus, UniProt P12527); assay: Inhibitory activity against the production of leukotriene B4 (LTB4) in glycogen-induced peritoneal cells of rat; format: functional
T1 sequence (P12527 whole entry): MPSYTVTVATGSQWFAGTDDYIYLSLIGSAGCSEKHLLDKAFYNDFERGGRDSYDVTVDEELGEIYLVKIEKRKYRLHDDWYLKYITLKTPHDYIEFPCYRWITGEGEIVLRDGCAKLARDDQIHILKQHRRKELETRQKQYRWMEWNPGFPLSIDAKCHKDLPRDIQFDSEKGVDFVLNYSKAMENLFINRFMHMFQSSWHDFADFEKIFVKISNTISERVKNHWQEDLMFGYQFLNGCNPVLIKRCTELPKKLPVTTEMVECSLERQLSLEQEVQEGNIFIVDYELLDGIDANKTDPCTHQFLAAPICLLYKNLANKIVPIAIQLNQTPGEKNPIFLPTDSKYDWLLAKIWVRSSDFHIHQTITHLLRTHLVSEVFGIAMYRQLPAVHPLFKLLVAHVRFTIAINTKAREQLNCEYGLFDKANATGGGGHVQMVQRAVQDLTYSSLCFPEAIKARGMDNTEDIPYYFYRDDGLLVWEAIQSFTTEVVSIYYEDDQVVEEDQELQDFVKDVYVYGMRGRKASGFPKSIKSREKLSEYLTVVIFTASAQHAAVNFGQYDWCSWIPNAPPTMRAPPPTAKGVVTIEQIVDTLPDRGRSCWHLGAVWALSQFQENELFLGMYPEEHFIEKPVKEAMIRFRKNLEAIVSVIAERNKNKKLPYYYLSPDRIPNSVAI
Method in brief: (§1)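 Peritoneal leukocytes elicited in male F344 rats by ip 6% glycogen, suspended in Ca/Mg-free HBSS (5 × 10⁶ cells/mL). Cells preincubated 5 min at 37 °C with compound or vehicle (0.1% DMSO/0.1% BSA), stimulated with A23187 (4 μM, 10 min, 37 °C), stopped with BW755C. LTB₄, TXB₂ and PGE₂ in supernatant by radioimmunoassay. Duplicate points; IC50 by probit analysis.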

[2] = target: Cyclooxygenase (Rattus norvegicus); assay: Inhibitory activity against the production of prostaglandin E2 (PGE2) in glycogen-induced peritoneal cells of rat
[3] = target: T2, Thromboxane-A synthase (Rattus norvegicus, UniProt P49430); assay: Inhibitory activity against the production of thromboxane B2 (TXB2) in glycogen-induced peritoneal cells of rat; format: functional; method in brief: as §1
T2 sequence (P49430 whole entry): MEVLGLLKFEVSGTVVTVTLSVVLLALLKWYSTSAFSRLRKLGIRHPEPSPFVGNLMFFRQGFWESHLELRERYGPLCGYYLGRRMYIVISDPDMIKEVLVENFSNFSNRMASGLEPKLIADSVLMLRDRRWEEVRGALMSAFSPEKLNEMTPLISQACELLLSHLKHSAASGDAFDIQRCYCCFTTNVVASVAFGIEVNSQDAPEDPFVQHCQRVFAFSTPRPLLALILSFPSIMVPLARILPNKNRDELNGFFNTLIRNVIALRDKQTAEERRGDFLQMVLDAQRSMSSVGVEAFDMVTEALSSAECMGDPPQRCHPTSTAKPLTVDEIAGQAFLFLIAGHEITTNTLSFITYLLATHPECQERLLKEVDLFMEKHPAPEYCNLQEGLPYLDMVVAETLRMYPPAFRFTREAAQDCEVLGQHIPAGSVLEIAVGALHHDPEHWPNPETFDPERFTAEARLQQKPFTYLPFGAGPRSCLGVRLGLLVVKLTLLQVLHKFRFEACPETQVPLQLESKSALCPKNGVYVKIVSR

[4] = species: Homo sapiens; assay: Tested for inhibitory activity against the production of leukotriene B4 (LTB4) in human whole blood; format: functional, organism-based
Method in brief: (§2)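 Heparinized (10 U/mL) fresh blood from healthy volunteers, 0.4 mL aliquots, preincubated 5 min at 37 °C with compound or vehicle (0.1% DMSO/0.1% BSA). A23187 (40 μM) added for 20 min. LTB₄, TXB₂, PGE₂ in plasma by radioimmunoassay. Duplicate points; IC50 by probit analysis.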

[5] = target: T1, Polyunsaturated fatty acid 5-lipoxygenase; assay: Tested for inhibitory activity against 5-lipoxygenase in microsome of RBL-1 cells; format: cell-based
Method in brief: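 RBL-1 cells sonicated at 0 °C in 50 mM phosphate, pH 7.4, with 0.25 M sucrose and 1 mM EDTA. Homogenate preincubated 5 min at 37 °C with compound plus 2 mM glutathione, then arachidonic acid (0.2 mM) for 10 min at 37 °C. Formic acid stop, CHCl₃/MeOH extraction, 5-HETE by HPLC. Duplicate points; IC50 by probit analysis.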

[6] = tested on: Rattus norvegicus; assay: Tested for the ability to decrease lesion area in the colon of the TNB/ethanol-induced chronic colitis rats at the dosage of 100 mg/kg/day; format: functional
Method in brief: (§3)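 TNB/ethanol colitis rats dosed orally (0.5% MC suspension) once daily for 11 days from day 3, killed day 14. Ethanol-only group as baseline. Colonic MPO activity measured; lesion area (mm²/colon) by stereomicroscope. % inhibition = [1 − (test − ethanol)/(control − ethanol)] × 100. Mean ± SEM.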

[7] = species: Homo sapiens; assay: Tested for inhibitory activity against the production of prostaglandin E2 (PGE2) in human whole blood; format: functional, organism-based; method in brief: as §2
[8] = target: T3, Thromboxane-A synthase (Homo sapiens, UniProt P24557); assay: Tested for inhibitory activity against thromboxane A2 (TXA2) synthetase in microsome of human platelets
T3 sequence (P24557 whole entry): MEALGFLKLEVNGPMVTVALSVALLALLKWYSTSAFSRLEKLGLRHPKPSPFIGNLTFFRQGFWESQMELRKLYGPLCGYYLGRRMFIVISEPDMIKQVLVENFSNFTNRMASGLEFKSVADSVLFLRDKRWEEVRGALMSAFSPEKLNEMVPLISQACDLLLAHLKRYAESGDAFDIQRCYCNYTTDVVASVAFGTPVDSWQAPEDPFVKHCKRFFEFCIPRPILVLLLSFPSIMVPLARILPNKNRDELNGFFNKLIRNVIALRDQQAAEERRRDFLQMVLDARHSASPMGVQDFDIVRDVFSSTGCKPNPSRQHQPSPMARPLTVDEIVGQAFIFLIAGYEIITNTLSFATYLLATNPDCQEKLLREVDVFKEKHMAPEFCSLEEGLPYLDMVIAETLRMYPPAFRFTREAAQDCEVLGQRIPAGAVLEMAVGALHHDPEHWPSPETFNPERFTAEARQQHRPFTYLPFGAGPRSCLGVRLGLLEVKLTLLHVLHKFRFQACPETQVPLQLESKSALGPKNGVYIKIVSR
Method in brief: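 Platelet microsome fraction (105000g) resuspended in 50 mM Tris-HCl-saline, pH 7.4, with 10 μM indomethacin. 20 μg protein preincubated 5 min at 25 °C with compound, PGH₂ (1 μg/mL) for 1 min at 25 °C, citric acid/ethanol stop. TXB₂ by radioimmunoassay. Duplicate points; IC50 by probit analysis.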

[9] = Tested for inhibitory activity against thromboxane B2 (TXB2) in human platelets
Method in brief: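 Washed human platelets (3 × 10⁸ cells/mL) in Tris-HCl-saline, pH 7.4, with 10 μM indomethacin. Preincubated 5 min at 25 °C with compound, PGH₂ (1 μg/mL) for 3 min at 25 °C, citrate/ethanol stop. TXB₂ in supernatant by radioimmunoassay. Duplicate points; IC50 by probit analysis.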

[10] = species: Homo sapiens; assay: Tested for inhibitory activity against the production of thromboxane B2 (TXB2) in human whole blood; format: functional, organism-based; method in brief: as §2
[11] = species: Homo sapiens; assay: Tested for inhibitory activity against leukotriene B4 (LTB4) in human neutrophils; format: functional, organism-based
Method in brief: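 Human blood neutrophils from heparinized blood (dextran sedimentation, Percoll gradient), 1 × 10⁶ cells/mL in Ca/Mg-free HBSS. Preincubated 5 min at 37 °C with compound or vehicle, A23187 (4 μM) for 10 min. LTB₄ in cell-free supernatant by radioimmunoassay. Duplicate points; IC50 by probit analysis.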

[12] = Tested for the suppression ratio, the difference between the amount of PGE-2 produced in the test groups and the control group at the dosage of 100 mg/kg; format: functional
Method in brief: (§4)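 Male F344 rats (9 weeks, fasted 2 days) given a single intracolonic dose of 30 mg TNB in 0.25 mL 50% ethanol. Day 7: one oral dose in 0.5% MC, or vehicle. Killed 6 h later; colon incubated with A23187 (2 μg/mL) in Tyrode, 15 min, 37 °C. Eicosanoids by radioimmunoassay. Suppression versus vehicle controls; mean ± SEM.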

[13] = Tested for the suppression ratio, the difference between the amount of TXB2 produced in the test groups and the control group at the dosage of 100 mg/kg; format: functional; method in brief: as §4
[14] = Tested for the suppression ratio, the difference between the amount of LTB4 produced in the test groups and the control group at the dosage of 100 mg/kg; format: functional; method in brief: as §4
[15] = tested on: Rattus norvegicus; assay: Tested for the ability to decrease lesion area in the colon of the TNB/ethanol-induced chronic colitis rats at the dosage of 500 mg/kg/day; format: functional; method in brief: as §3

Row | Structure (SMILES) | pIC50 [1] | IC50 [2] [nM] | pIC50 [3] | inhibition in vivo at 100 mg/kg/day [6] [%] | other results
1 | CCc1c(O)c(OC)c(Cc2cccnc2)c2nc(NC)sc12 | > 7.00 | > 100000 | 6.48 |  | 
2 | CNc1nc2c(C)c(Cc3cccnc3)c(O)c(C)c2s1.Cl.Cl | 6.52 | > 100000 | > 7.00 |  | 
3 | CCNc1nc2c(Cc3cccnc3)c(C)c(O)c(C)c2s1 | > 7.00 |  | 7.00 | 57 | pIC50 [4]: 5.96; pIC50 [5]: 6.04; pIC50 [7]: < 4.04; pIC50 [8]: 8.00; pIC50 [9]: 7.22; pIC50 [10]: 6.25; pIC50 [11]: > 7.00
4 | Cc1cc(O)c(C)c2sc(NCc3cccnc3)nc12 | > 7.00 |  | 5.36 | 71 | 
5 | COc1c(O)c(C)c2sc(N)nc2c1Cc1cccnc1.Cl.Cl | 6.77 | > 100000 | 6.96 |  | 
6 | Cc1c(O)c(Cc2cccnc2)c2sc(N)nc2c1C.Cl.Cl | 6.60 | > 100000 | 5.28 |  | 
7 | CCNc1nc2c(C)c(Cc3cccnc3)c(O)c(C)c2s1 | 6.64 | > 100000 | 6.19 | 48 | Suppression ratio [12]: 8%; Suppression ratio [13]: 67%; pIC50 [8]: 6.41; pIC50 [9]: 5.64; Suppression ratio [14]: 83%
8 | CCCNc1nc2c(Cc3cccnc3)c(C)c(O)c(C)c2s1.Cl.Cl | > 7.00 | > 100000 | 7.05 |  | 
9 | O=C(O)c1cc(/N=N/c2ccc(S(=O)(=O)Nc3ccccn3)cc2)ccc1O [SULFASALAZINE] |  |  |  |  | inhibition in vivo at 500 mg/kg/day [15]: 16%
10 | COc1cc2nc(NCc3cccnc3)sc2c(OC)c1O | 7.05 |  | 5.26 |  | 
11 | Oc1cc(-c2ccccc2)c2nc(NCc3cccnc3)sc2c1 | 5.15 | 9600 | 5.85 |  | 
12 | Cc1c(O)c(C)c2sc(NCc3cccnc3)nc2c1C | > 7.00 |  | 5.70 | 81 | 
13 | Cc1c(O)c(C)c2sc(N)nc2c1Cc1cccnc1 | 6.72 |  | 8.70 |  | 
14 | CNc1nc2c(Cc3cccnc3)c(C)c(O)c(C)c2s1 |  |  |  | 39 | pIC50 [4]: 6.08; pIC50 [5]: 6.64; pIC50 [7]: < 4.05; pIC50 [8]: 8.05; pIC50 [9]: 7.10; pIC50 [10]: 5.96
15 | Cc1c(O)c2ccccc2c2nc(NCc3cccnc3)sc12 | 5.80 | 5500 | 5.40 |  | 
16 | Cc1c(O)c(C)c2sc(NCc3ccc(S(N)(=O)=O)cc3)nc2c1C |  |  |  |  | pIC50 [4]: 4.62; pIC50 [5]: 6.68; Suppression ratio [12]: 0%; Suppression ratio [13]: 0%; pIC50 [7]: < 4.00; pIC50 [9]: < 4.00; pIC50 [10]: 4.38; Suppression ratio [14]: 86%
17 | CCc1c(O)c(OC)c(Cc2cccnc2)c2nc(N)sc12 | 6.82 |  | 6.74 |  | 
18 | CNc1nc2c(Cc3cccnc3)c(OC)c(O)c(C)c2s1 | 6.77 |  | 5.89 |  | 
19 | CCNc1nc2c(C)c(C)c(O)c(Cc3cccnc3)c2s1 | > 7.00 | > 100000 | 5.70 | 64 | pIC50 [4]: 6.30; pIC50 [5]: 6.57; Suppression ratio [12]: 41%; Suppression ratio [13]: 53%; pIC50 [7]: < 4.00; pIC50 [8]: 6.09; pIC50 [9]: 5.37; pIC50 [10]: 4.46; Suppression ratio [14]: 89%
